# Measurements: ChEMBL document CHEMBL1687761 (2010)
# Key:
# Type in all cases: functional
# Escherichia coli [1] = assay: Antimicrobial activity against Escherichia coli XL1-Blue harboring pLBII-VIM-2 plasmid expressing VIM-2 W87F mutant beta-lactamase by broth microdilution method
# Outline: (§1)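 Isogenic E. coli XL-1 strains carried pLBII-VIM-2 encoding wild-type or mutant VIM-2, or the empty pBC-SK vector. β-Lactam MICs were determined by CLSI broth microdilution in cation-adjusted Mueller-Hinton broth.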
# Escherichia coli [2] = assay: Antimicrobial activity against Escherichia coli XL1-Blue harboring pLBII-VIM-2 plasmid expressing VIM-2 W87A mutant beta-lactamase by broth microdilution method; outline: as §1
# Escherichia coli [3] = assay: Antimicrobial activity against Escherichia coli XL1-Blue harboring pLBII-VIM-2 plasmid expressing VIM-2 A64W mutant beta-lactamase by broth microdilution method; outline: as §1
# Escherichia coli [4] = assay: Antimicrobial activity against Escherichia coli XL1-Blue harboring pBC-SK plasmid by broth microdilution method; outline: as §1
# Escherichia coli [5] = assay: Antimicrobial activity against Escherichia coli XL1-Blue harboring pLBII-VIM-2 plasmid expressing VIM-2 beta-lactamase by broth microdilution method; outline: as §1
# Escherichia coli [6] = assay: Antimicrobial activity against Escherichia coli XL1-Blue VIM-2 F61S mutant beta-lactamase by broth microdilution method
# Escherichia coli [7] = assay: Antimicrobial activity against Escherichia coli XL1-Blue VIM-2 W87A mutant beta-lactamase by broth microdilution method
# Escherichia coli [8] = assay: Antimicrobial activity against Escherichia coli XL1-Blue VIM-2 F61I mutant beta-lactamase by broth microdilution method
# Escherichia coli [9] = assay: Antimicrobial activity against Escherichia coli XL1-Blue VIM-2 W87I mutant beta-lactamase by broth microdilution method
# Escherichia coli [10] = assay: Antimicrobial activity against Escherichia coli XL1-Blue VIM-2 F61K mutant beta-lactamase by broth microdilution method
# Escherichia coli [11] = assay: Antimicrobial activity against Escherichia coli XL1-Blue VIM-2 F61H mutant beta-lactamase by broth microdilution method
# Escherichia coli [12] = assay: Antimicrobial activity against Escherichia coli XL1-Blue VIM-2 W87M mutant beta-lactamase by broth microdilution method
# Escherichia coli [13] = assay: Antimicrobial activity against Escherichia coli XL1-Blue VIM-2 W87R mutant beta-lactamase by broth microdilution method
# Escherichia coli [14] = assay: Antimicrobial activity against Escherichia coli XL1-Blue VIM-2 F61A mutant beta-lactamase by broth microdilution method
# Escherichia coli [15] = assay: Antimicrobial activity against Escherichia coli XL1-Blue VIM-2 W87Q mutant beta-lactamase by broth microdilution method
# Escherichia coli [16] = assay: Antimicrobial activity against Escherichia coli XL1-Blue VIM-2 F61T mutant beta-lactamase by broth microdilution method
# Escherichia coli [17] = assay: Antimicrobial activity against Escherichia coli XL1-Blue VIM-2 F61W mutant beta-lactamase by broth microdilution method
# Escherichia coli [18] = assay: Antimicrobial activity against Escherichia coli XL1-Blue VIM-2 W87Y mutant beta-lactamase by broth microdilution method
# Escherichia coli [19] = assay: Antimicrobial activity against Escherichia coli XL1-Blue VIM-2 F61C mutant beta-lactamase by broth microdilution method
# Escherichia coli [20] = assay: Antimicrobial activity against Escherichia coli XL1-Blue VIM-2 F61V mutant beta-lactamase by broth microdilution method
# Escherichia coli [21] = assay: Antimicrobial activity against Escherichia coli XL1-Blue VIM-2 W87N mutant beta-lactamase by broth microdilution method
# Escherichia coli [22] = assay: Antimicrobial activity against Escherichia coli XL1-Blue VIM-2 F61G mutant beta-lactamase by broth microdilution method
# Escherichia coli [23] = assay: Antimicrobial activity against Escherichia coli XL1-Blue VIM-2 F61L mutant beta-lactamase by broth microdilution method
# Escherichia coli [24] = assay: Antimicrobial activity against Escherichia coli XL1-Blue VIM-2 W87V mutant beta-lactamase by broth microdilution method
# Escherichia coli [25] = assay: Antimicrobial activity against Escherichia coli XL1-Blue VIM-2 W87P mutant beta-lactamase by broth microdilution method
# Escherichia coli [26] = assay: Antimicrobial activity against Escherichia coli XL1-Blue VIM-2 F61Y mutant beta-lactamase by broth microdilution method
# Escherichia coli [27] = assay: Antimicrobial activity against Escherichia coli XL1-Blue VIM-2 F61P mutant beta-lactamase by broth microdilution method
# Escherichia coli [28] = assay: Antimicrobial activity against Escherichia coli XL1-Blue VIM-2 W87L mutant beta-lactamase by broth microdilution method
# Escherichia coli [29] = assay: Antimicrobial activity against Escherichia coli XL1-Blue VIM-2 F61R mutant beta-lactamase by broth microdilution method
# Escherichia coli [30] = assay: Antimicrobial activity against Escherichia coli XL1-Blue VIM-2 W87K mutant beta-lactamase by broth microdilution method
# Escherichia coli [31] = assay: Antimicrobial activity against Escherichia coli XL1-Blue VIM-2 W87G mutant beta-lactamase by broth microdilution method
# Escherichia coli [32] = assay: Antimicrobial activity against Escherichia coli XL1-Blue VIM-2 F61N mutant beta-lactamase by broth microdilution method
# Escherichia coli [33] = assay: Antimicrobial activity against Escherichia coli XL1-Blue VIM-2 W87T mutant beta-lactamase by broth microdilution method
# Escherichia coli [34] = assay: Antimicrobial activity against Escherichia coli XL1-Blue VIM-2 W87S mutant beta-lactamase by broth microdilution method
# Escherichia coli [35] = assay: Antimicrobial activity against Escherichia coli XL1-Blue VIM-2 W87F mutant beta-lactamase by broth microdilution method
compound,measurement,setting,value
C[C@@H](O)[C@H]1C(=O)N2C(C(=O)O)=C(S[C@@H]3CN[C@H](C(=O)Nc4cccc(C(=O)O)c4)C3)[C@H](C)[C@H]12,MIC,Escherichia coli [1],≤ 0.03 µg/mL
same,MIC,Escherichia coli [2],≤ 0.03 µg/mL
same,MIC,Escherichia coli [3],0.5 µg/mL
same,MIC,Escherichia coli [4],≤ 0.03 µg/mL
same,MIC,Escherichia coli [5],0.5 µg/mL
CO/N=C(\C(=O)N[C@@H]1C(=O)N2C(C(=O)[O-])=C(C[N+]3(C)CCCC3)CS[C@H]12)c1csc(N)n1,MIC,Escherichia coli [2],0.12 µg/mL
same,MIC,Escherichia coli [3],0.5 µg/mL
same,MIC,Escherichia coli [5],0.5 µg/mL
CC1(C)S[C@@H]2[C@H](NC(=O)[C@H](N)c3ccccc3)C(=O)N2[C@H]1C(=O)O [AMPICILLIN],MIC,Escherichia coli [6],8 µg/mL
same,MIC,Escherichia coli [7],≤ 4 µg/mL
same,MIC,Escherichia coli [1],8 µg/mL
same,MIC,Escherichia coli [8],≥ 32 µg/mL
same,MIC,Escherichia coli [9],≤ 4 µg/mL
same,MIC,Escherichia coli [10],≥ 32 µg/mL
same,MIC,Escherichia coli [11],≥ 32 µg/mL
same,MIC,Escherichia coli [12],≤ 4 µg/mL
same,MIC,Escherichia coli [13],≤ 4 µg/mL
same,MIC,Escherichia coli [14],≥ 32 µg/mL
same,MIC,Escherichia coli [15],≤ 4 µg/mL
same,MIC,Escherichia coli [16],≥ 32 µg/mL
same,MIC,Escherichia coli [3],64 µg/mL
same,MIC,Escherichia coli [17],≥ 32 µg/mL
same,MIC,Escherichia coli [18],≤ 4 µg/mL
same,MIC,Escherichia coli [19],8 µg/mL
same,MIC,Escherichia coli [20],≥ 32 µg/mL
same,MIC,Escherichia coli [21],≤ 4 µg/mL
same,MIC,Escherichia coli [22],≥ 32 µg/mL
same,MIC,Escherichia coli [23],≥ 32 µg/mL
same,MIC,Escherichia coli [24],≤ 4 µg/mL
same,MIC,Escherichia coli [25],≤ 4 µg/mL
same,MIC,Escherichia coli [26],≥ 32 µg/mL
same,MIC,Escherichia coli [27],8 µg/mL
same,MIC,Escherichia coli [28],≤ 4 µg/mL
same,MIC,Escherichia coli [29],8 µg/mL
same,MIC,Escherichia coli [5],64 µg/mL
same,MIC,Escherichia coli [30],≤ 4 µg/mL
same,MIC,Escherichia coli [31],≤ 4 µg/mL
same,MIC,Escherichia coli [32],≥ 32 µg/mL
same,MIC,Escherichia coli [33],≤ 4 µg/mL
same,MIC,Escherichia coli [34],≤ 4 µg/mL
same,MIC,Escherichia coli [35],≤ 4 µg/mL
C[C@H]1[C@H](NC(=O)/C(=N\OC(C)(C)C(=O)O)c2csc(N)n2)C(=O)N1S(=O)(=O)O [AZTREONAM],MIC,Escherichia coli [2],0.12 µg/mL
same,MIC,Escherichia coli [3],0.12 µg/mL
same,MIC,Escherichia coli [5],0.12 µg/mL
CO/N=C(\C(=O)N[C@@H]1C(=O)N2C(C(=O)O)=C(COC(C)=O)CS[C@H]12)c1csc(N)n1 [CEFOTAXIME],MIC,Escherichia coli [1],0.12 µg/mL
same,MIC,Escherichia coli [2],0.12 µg/mL
same,MIC,Escherichia coli [3],> 32 µg/mL
same,MIC,Escherichia coli [4],0.12 µg/mL
same,MIC,Escherichia coli [5],> 32 µg/mL
CO[C@@]1(NC(=O)Cc2cccs2)C(=O)N2C(C(=O)O)=C(COC(N)=O)CS[C@@H]21 [CEFOXITIN],MIC,Escherichia coli [1],8 µg/mL
same,MIC,Escherichia coli [2],8 µg/mL
same,MIC,Escherichia coli [3],128 µg/mL
same,MIC,Escherichia coli [4],8 µg/mL
same,MIC,Escherichia coli [5],128 µg/mL
CC(C)(O/N=C(\C(=O)N[C@@H]1C(=O)N2C(C(=O)[O-])=C(C[n+]3ccccc3)CS[C@H]12)c1csc(N)n1)C(=O)O [CEFTAZIDIME],MIC,Escherichia coli [1],0.12 µg/mL
same,MIC,Escherichia coli [2],0.12 µg/mL
same,MIC,Escherichia coli [3],2 µg/mL
same,MIC,Escherichia coli [4],0.12 µg/mL
same,MIC,Escherichia coli [5],2 µg/mL
CO/N=C(\C(=O)N[C@@H]1C(=O)N2C(C(=O)O)=C(CSc3nc(=O)c(O)nn3C)CS[C@H]12)c1csc(N)n1 [CEFTRIAXONE],MIC,Escherichia coli [1],0.12 µg/mL
same,MIC,Escherichia coli [2],0.12 µg/mL
same,MIC,Escherichia coli [3],4 µg/mL
same,MIC,Escherichia coli [4],0.12 µg/mL
same,MIC,Escherichia coli [5],4 µg/mL
CO/N=C(\C(=O)N[C@@H]1C(=O)N2C(C(=O)O)=C(COC(N)=O)CS[C@H]12)c1ccco1 [CEFUROXIME],MIC,Escherichia coli [1],8 µg/mL
same,MIC,Escherichia coli [2],8 µg/mL
same,MIC,Escherichia coli [3],256 µg/mL
same,MIC,Escherichia coli [4],8 µg/mL
same,MIC,Escherichia coli [5],256 µg/mL
CC(=O)OCC1=C(C(=O)O)N2C(=O)[C@@H](NC(=O)Cc3cccs3)[C@H]2SC1 [CEPHALOTHIN],MIC,Escherichia coli [2],16 µg/mL
same,MIC,Escherichia coli [3],256 µg/mL
same,MIC,Escherichia coli [4],16 µg/mL
same,MIC,Escherichia coli [5],256 µg/mL
C[C@@H](O)[C@H]1C(=O)N2C(C(=O)O)=C(SCCNC=N)C[C@H]12 [IMIPENEM ANHYDROUS],MIC,Escherichia coli [2],0.12 µg/mL
same,MIC,Escherichia coli [3],1 µg/mL
same,MIC,Escherichia coli [5],1 µg/mL
C[C@@H](O)[C@H]1C(=O)N2C(C(=O)O)=C(S[C@@H]3CN[C@H](C(=O)N(C)C)C3)[C@H](C)[C@H]12 [MEROPENEM],MIC,Escherichia coli [1],≤ 0.03 µg/mL
same,MIC,Escherichia coli [2],≤ 0.03 µg/mL
same,MIC,Escherichia coli [3],0.5 µg/mL
same,MIC,Escherichia coli [4],≤ 0.03 µg/mL
same,MIC,Escherichia coli [5],0.5 µg/mL
CCN1CCN(C(=O)N[C@@H](C(=O)N[C@@H]2C(=O)N3[C@@H]2SC(C)(C)[C@@H]3C(=O)O)c2ccccc2)C(=O)C1=O [PIPERACILLIN],MIC,Escherichia coli [1],0.5 µg/mL
same,MIC,Escherichia coli [2],0.5 µg/mL
same,MIC,Escherichia coli [3],8 µg/mL
same,MIC,Escherichia coli [4],0.5 µg/mL
same,MIC,Escherichia coli [5],8 µg/mL
